Legend:
[1] = target: Adrenergic receptor alpha-1 (Rattus norvegicus) (UniProt P15823+P23944+P43140); assay: Activity at rat alpha1adrenergic receptor at 10 uM
[2] = target: Pyroglutamylated RF-amide peptide receptor (Rattus norvegicus) (UniProt P83858); assay: Activity at rat GPR103 receptor at 10 uM
[3] = Metabolic stability in rat liver microsomes; type: ADME, Microsome; conditions: read-out: Stability
[4] = target: Neuromedin-K receptor (Homo sapiens) (UniProt P29371); assay: Activity at human NK3 receptor at 10 uM
[5] = target: Delta-type opioid receptor (Homo sapiens, UniProt P41143); assay: Inhibition of human DOR
Sequence of Delta-type opioid receptor (P41143 whole entry): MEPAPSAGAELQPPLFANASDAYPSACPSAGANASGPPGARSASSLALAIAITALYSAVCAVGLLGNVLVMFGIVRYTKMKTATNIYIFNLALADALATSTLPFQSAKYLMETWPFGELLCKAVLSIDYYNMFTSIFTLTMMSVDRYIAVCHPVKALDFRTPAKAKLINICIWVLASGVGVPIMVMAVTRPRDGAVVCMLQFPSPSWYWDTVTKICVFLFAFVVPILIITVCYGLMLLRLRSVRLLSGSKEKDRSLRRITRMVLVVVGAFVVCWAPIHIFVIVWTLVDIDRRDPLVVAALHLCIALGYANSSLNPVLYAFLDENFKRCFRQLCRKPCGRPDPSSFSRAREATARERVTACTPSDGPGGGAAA

[6] = Activity at Nav site2 receptor at 10 uM
[7] = Fraction unbound in Sprague-Dawley rat plasma at 1 mg/kg, sc; type: ADME, organism-based; set-up: dose 1 mg/kg, route subcutaneous
Rattus norvegicus [8] = assay: Volume of distribution at steady state in po dosed Sprague-Dawley rat; type: ADME, organism-based; conditions: in vivo
[9] = target: Protein kinase C alpha type (Homo sapiens) (UniProt P17252); assay: Activity at human PKCalpha at 10 uM
[10] = target: Calcitonin gene-related peptide type 1 receptor (Homo sapiens) (UniProt Q16602); assay: Activity at human CGRP receptor at 10 uM
Sequence of Calcitonin gene-related peptide type 1 receptor (Homo sapiens) (Q16602 whole entry): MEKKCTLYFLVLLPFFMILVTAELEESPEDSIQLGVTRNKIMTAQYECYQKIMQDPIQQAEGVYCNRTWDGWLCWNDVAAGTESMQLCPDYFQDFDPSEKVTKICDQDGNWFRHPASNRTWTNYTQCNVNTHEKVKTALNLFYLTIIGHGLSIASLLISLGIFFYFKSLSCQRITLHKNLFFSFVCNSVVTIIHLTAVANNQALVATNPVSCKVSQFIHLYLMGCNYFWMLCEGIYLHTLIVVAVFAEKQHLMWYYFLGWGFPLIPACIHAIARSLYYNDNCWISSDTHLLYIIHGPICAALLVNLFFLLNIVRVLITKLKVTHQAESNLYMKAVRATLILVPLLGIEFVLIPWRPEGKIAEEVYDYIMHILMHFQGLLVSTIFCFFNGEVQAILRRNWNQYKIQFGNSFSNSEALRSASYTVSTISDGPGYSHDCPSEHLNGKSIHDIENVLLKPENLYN

Cannabinoid receptor 2 = Cannabinoid receptor 2 (Homo sapiens, UniProt P34972); assay: Binding affinity to human CB2 receptor
Sequence of Cannabinoid receptor 2 (P34972 whole entry): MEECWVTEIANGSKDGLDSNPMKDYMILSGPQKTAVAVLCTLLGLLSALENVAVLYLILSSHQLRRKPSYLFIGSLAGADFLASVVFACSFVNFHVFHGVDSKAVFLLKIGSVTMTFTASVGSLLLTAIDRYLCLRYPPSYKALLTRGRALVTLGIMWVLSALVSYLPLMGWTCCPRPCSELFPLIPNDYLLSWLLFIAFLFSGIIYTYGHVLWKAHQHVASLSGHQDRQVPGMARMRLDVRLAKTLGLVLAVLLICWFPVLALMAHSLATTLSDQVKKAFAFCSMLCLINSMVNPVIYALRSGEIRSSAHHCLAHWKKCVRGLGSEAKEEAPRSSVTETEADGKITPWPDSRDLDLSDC

[11] = target: Muscarinic acetylcholine receptor M3 (Homo sapiens) (UniProt P20309); assay: Activity at human M3 receptor at 10 uM
Cytochrome P450 2C9 = Cytochrome P450 2C9 (Homo sapiens, UniProt P11712); assay: Inhibition of CYP2C9; type: ADME
[12] = target: Cannabinoid receptor 1 (Rattus norvegicus) (UniProt P20272); assay: Agonist activity at CB1 receptor in rat brain tissue relative to control; type: functional, tissue-based
[13] = target: Sodium-dependent noradrenaline transporter (Homo sapiens) (UniProt P23975); assay: Activity at human NET receptor at 10 uM
[14] = target: CX3C chemokine receptor 1 (Homo sapiens) (UniProt P49238); assay: Activity at human CX3CR1 receptor at 10 uM
Sequence of CX3C chemokine receptor 1 (Homo sapiens) (P49238 whole entry): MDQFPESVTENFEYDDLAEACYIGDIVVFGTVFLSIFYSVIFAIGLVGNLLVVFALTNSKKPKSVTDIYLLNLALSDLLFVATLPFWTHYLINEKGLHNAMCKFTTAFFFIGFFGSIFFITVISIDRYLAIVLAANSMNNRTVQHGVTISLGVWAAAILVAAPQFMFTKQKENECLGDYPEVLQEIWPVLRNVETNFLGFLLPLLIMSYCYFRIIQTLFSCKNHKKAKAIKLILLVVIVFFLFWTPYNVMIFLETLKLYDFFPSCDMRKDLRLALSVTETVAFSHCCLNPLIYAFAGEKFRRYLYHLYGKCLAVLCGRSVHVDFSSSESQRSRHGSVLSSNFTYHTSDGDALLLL

[15] = target: 5-hydroxytryptamine receptor 2A (Homo sapiens) (UniProt P28223); assay: Activity at 5-HT2a receptor at 10 uM
Rattus norvegicus [16] = assay: Antihyperalgesic activity in sc dosed Sprague-Dawley rat carrageenan pain model; type: functional, organism-based
Summary of the method: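 Rats dosed subcutaneously at 0.35, 0.70 and 1.4 mg/kg in carrageenan inflammatory pain model; reversal of heat hyperalgesia measured. n = 7 per group; mean ± SEM; one-way ANOVA with Holm-Sidak test versus vehicle group.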

[17] = target: Motilin receptor (Homo sapiens) (UniProt O43193); assay: Activity at human Mtl receptor at 10 uM
Rattus norvegicus [18] = species: Rattus norvegicus; assay: Activity at rat GABAa receptor at 10 uM
[19] = target: Adenosine receptor A2a (Homo sapiens) (UniProt P29274); assay: Activity at human A2a receptor at 10 uM
Sequence of Adenosine receptor A2a (Homo sapiens) (P29274 whole entry): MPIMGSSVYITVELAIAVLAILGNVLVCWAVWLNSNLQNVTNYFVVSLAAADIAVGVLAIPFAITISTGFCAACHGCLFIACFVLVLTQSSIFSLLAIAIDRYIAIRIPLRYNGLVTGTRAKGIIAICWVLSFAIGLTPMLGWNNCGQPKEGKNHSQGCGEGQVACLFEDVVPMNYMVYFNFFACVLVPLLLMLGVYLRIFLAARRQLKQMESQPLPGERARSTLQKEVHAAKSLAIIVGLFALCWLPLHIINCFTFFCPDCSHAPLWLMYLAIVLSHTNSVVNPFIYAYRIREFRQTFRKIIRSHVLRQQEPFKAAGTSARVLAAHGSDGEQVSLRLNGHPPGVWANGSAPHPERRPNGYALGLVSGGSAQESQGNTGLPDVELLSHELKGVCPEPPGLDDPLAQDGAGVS

[20] = target: Glucagon-like peptide 2 receptor (Homo sapiens) (UniProt O95838); assay: Activity at human GLP2 receptor at 10 uM
[21] = target: C-C chemokine receptor type 1 (Homo sapiens) (UniProt P32246); assay: Activity at human CCR1 at 10 uM
Sequence of C-C chemokine receptor type 1 (Homo sapiens) (P32246 whole entry): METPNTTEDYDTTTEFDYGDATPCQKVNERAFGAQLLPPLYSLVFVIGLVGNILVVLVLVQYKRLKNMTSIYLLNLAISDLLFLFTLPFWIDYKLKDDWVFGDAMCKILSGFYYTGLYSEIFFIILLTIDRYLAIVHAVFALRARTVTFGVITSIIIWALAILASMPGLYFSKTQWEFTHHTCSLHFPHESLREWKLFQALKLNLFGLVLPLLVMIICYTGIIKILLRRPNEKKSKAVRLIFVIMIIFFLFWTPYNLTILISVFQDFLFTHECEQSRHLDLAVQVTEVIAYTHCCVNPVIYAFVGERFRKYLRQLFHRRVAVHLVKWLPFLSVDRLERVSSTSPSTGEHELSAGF

[22] = Dissociation constant, pKa of the compound; type: physicochemical
[23] = target: Angiotensin-converting enzyme (Homo sapiens) (UniProt P12821); assay: Activity of human ACE at 10 uM
Sequence of Angiotensin-converting enzyme (Homo sapiens) (P12821 whole entry): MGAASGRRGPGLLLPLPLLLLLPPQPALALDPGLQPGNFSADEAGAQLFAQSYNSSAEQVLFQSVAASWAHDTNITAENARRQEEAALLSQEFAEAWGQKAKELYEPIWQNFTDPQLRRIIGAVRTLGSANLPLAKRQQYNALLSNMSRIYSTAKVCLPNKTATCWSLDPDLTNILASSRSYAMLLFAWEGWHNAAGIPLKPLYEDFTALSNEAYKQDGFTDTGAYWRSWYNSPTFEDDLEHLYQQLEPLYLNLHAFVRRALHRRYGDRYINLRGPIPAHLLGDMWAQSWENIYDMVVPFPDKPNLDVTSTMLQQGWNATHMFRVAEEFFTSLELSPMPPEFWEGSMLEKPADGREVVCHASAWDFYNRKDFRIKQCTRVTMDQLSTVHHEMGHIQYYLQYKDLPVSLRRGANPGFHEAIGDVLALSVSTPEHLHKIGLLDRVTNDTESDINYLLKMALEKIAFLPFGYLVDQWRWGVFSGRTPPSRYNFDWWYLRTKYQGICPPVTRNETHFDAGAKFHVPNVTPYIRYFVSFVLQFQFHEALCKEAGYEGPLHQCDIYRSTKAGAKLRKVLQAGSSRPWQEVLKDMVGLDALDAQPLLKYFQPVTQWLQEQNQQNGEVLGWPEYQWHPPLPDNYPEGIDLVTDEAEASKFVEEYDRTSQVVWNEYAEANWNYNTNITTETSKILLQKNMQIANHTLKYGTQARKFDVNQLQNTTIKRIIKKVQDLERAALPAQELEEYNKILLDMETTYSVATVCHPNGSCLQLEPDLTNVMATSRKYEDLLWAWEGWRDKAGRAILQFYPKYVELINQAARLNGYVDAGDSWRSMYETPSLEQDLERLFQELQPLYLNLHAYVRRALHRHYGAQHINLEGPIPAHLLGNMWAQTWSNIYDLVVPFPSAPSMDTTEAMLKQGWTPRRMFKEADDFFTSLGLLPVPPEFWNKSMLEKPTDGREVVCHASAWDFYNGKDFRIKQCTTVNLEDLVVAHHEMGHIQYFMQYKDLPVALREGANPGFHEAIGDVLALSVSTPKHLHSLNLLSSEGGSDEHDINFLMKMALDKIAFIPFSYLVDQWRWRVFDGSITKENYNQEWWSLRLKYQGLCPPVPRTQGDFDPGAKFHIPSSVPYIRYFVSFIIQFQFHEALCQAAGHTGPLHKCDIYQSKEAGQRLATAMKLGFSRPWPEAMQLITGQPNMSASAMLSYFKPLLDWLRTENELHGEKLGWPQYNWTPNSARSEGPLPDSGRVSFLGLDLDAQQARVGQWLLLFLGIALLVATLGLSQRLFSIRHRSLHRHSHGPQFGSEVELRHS

[24] = target: 5-hydroxytryptamine receptor 6 (Homo sapiens) (UniProt P50406); assay: Activity at human 5HT6 receptor at 10 uM
Cannabinoid receptor 1 [25] = target: Cannabinoid receptor 1 (Homo sapiens, UniProt P21554); assay: Agonist activity at human CB1 receptor expressed in HEK293 EBNA cells by [35S]GTPgamma binding assay; type: functional, cell-based
Rattus norvegicus [26] = assay: Toxicity in Sprague-Dawley rat carrageenan pain model assessed as hypoactivity at […], sc; type: organism-based; conditions: in vivo
Cytochrome P450 2C19 = Cytochrome P450 2C19 (Homo sapiens, UniProt P33261); assay: Inhibition of CYP2C19; type: ADME
Sequence of Cytochrome P450 2C19 (P33261 whole entry): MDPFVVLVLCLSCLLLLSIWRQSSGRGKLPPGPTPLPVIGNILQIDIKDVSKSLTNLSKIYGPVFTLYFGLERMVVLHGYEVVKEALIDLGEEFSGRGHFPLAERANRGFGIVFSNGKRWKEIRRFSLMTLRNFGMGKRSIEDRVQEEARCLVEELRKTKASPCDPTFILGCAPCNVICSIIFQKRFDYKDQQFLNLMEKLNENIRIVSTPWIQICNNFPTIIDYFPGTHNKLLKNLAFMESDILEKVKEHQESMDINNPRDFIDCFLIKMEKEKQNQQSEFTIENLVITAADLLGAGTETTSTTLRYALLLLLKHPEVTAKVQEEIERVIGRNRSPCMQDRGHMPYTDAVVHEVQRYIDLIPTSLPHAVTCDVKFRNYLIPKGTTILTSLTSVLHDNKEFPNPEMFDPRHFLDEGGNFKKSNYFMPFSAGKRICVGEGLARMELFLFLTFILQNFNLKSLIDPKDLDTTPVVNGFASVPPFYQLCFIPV

Cannabinoid receptor 1 [27] = target: Cannabinoid receptor 1 (Rattus norvegicus, UniProt P20272); assay: Agonist activity at CB1 receptor in rat brain tissue; type: functional, tissue-based
Cytochrome P450 1A2 = Cytochrome P450 1A2 (Homo sapiens, UniProt P05177); assay: Inhibition of CYP1A2; type: ADME
[28] = target: Estrogen receptor (Homo sapiens) (UniProt P03372); assay: Activity at human ERalpha receptor at 10 uM

Question: For CCS(=O)(=O)n1c2c(c3cc(C(=O)N4CCC(C)CC4)ccc31)CN(C1CCOCC1)CC2, which Activity [1] is on record?
Answer: The Activity was less than 50%.

Question: What about the Activity [2] of the same compound?
Answer: The Activity was less than 50%.

Question: And the microsomal CLint [3]?
Answer: The microsomal CLint was 202 µL/min/mg.

Question: And the Activity [4]?
Answer: Its Activity is less than 50%.

Question: And the IC50 [5]?
Answer: Its IC50 is greater than 10000 nM.

Question: What about the Activity [6] of the same compound?
Answer: The Activity was less than 50%.

Question: What about the fraction unbound [7] of the same compound?
Answer: Its fraction unbound is 0.13.

Question: And the Vdss (Rattus norvegicus [8])?
Answer: Its Vdss is 1.2 L/kg.

Question: What about the Activity [9] of the same compound?
Answer: The Activity was less than 50%.

Question: And the Activity [10]?
Answer: Its Activity is less than 50%.

Question: And the Ki (Cannabinoid receptor 2)?
Answer: Its Ki is 9 nM.

Question: And the Activity [11]?
Answer: Its Activity is less than 50%.

Question: What about the IC50 (Cytochrome P450 2C9) of the same compound?
Answer: Its IC50 is greater than 20000 nM.

Question: And the Emax [12]?
Answer: The Emax was 156%.

Question: And the Activity [13]?
Answer: Its Activity is less than 50%.

Question: What about the Activity [14] of the same compound?
Answer: Its Activity is less than 50%.

Question: What about the Activity [15] of the same compound?
Answer: Its Activity is less than 50%.

Question: And the Activity (Rattus norvegicus [16])?
Answer: Its Activity is “Dose-dependent effect”.

Question: What about the Activity [17] of the same compound?
Answer: Its Activity is less than 50%.

Question: And the Activity (Rattus norvegicus [18])?
Answer: Its Activity is less than 50%.

Question: What about the Activity [19] of the same compound?
Answer: Its Activity is less than 50%.

Question: What about the Activity [20] of the same compound?
Answer: The Activity was less than 50%.

Question: What about the Activity [21] of the same compound?
Answer: Its Activity is less than 50%.

Question: What about the pKa [22] of the same compound?
Answer: Its pKa is 6.9.

Question: What about the Activity [23] of the same compound?
Answer: The Activity was less than 50%.

Question: And the Activity [24]?
Answer: Its Activity is less than 50%.

Question: And the EC50 (Cannabinoid receptor 1 [25])?
Answer: The EC50 was 49 nM.

Question: What about the Activity (Rattus norvegicus [26]) of the same compound?
Answer: The Activity was “Toxic”.

Question: What about the IC50 (Cytochrome P450 2C19) of the same compound?
Answer: Its IC50 is greater than 20000 nM.

Question: And the EC50 (Cannabinoid receptor 1 [27])?
Answer: Its EC50 is 85 nM.

Question: And the IC50 (Cytochrome P450 1A2)?
Answer: Its IC50 is greater than 20000 nM.

Question: What about the Activity [28] of the same compound?
Answer: Its Activity is less than 50%.

From ChEMBL document CHEMBL1949601, “γ-Carbolines: a novel class of cannabinoid agonists with high aqueous solubility and restricted CNS penetration” (Bioorg Med Chem Lett, 2012)
